# Screening data from PubChem BioAssay.
# CHRM5 antagonist – human M5 muscarinic receptor antagonists, primary screen, CHO cells, Fluo-8 calcium fluorescence | Muscarinic acetylcholine receptor M5 (Homo sapiens), P08912 | CHO-hM5 cells, ACh EC80 | inhibition, % at 3 µM | 360,000 compounds, 0.59% hits | AID 624040, 2012;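 active = inhibition above a per-plate cutoff, the mean of that plate's test compounds plus 3 SD, cut at about 27% in these data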;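 note: 0% = acetylcholine EC80 with DMSO and 100% = DMSO without agonist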
# Target sequence (P08912 whole entry, looked up): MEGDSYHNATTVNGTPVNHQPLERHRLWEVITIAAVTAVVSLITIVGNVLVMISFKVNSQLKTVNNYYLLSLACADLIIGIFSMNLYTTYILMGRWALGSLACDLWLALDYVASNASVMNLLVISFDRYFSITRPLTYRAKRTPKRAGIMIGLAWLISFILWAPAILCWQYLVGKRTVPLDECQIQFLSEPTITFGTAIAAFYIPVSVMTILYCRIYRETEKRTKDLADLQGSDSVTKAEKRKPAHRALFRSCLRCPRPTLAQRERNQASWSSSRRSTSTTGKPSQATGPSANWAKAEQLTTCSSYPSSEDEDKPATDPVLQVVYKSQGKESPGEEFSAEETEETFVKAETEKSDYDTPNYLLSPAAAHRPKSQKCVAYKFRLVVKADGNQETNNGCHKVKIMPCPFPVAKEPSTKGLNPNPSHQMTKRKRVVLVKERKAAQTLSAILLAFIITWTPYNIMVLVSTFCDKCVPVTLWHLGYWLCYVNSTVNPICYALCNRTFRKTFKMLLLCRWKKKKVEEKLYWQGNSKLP
# M4 ag – human M4 muscarinic receptor agonists, primary screen, CHO-K1 cells, Fluo-8 calcium fluorescence; Muscarinic acetylcholine receptor M4 (Homo sapiens), P08173; CHO-K1 hM4/Gqi5; vehicle 0%, full acetylcholine response 100%; activation, % at 3 µM; 360,000 compounds, 0.14% hits; AID 624127, 2012;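 active = activation above the run mean over all test wells plus 3 SD, cut at about 32% in these data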;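 note: peak over basal fluorescence ratio per well then scaled between controls; 0% = DMSO wells and 100% = acetylcholine at EC100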
# M4 antag – human M4 muscarinic receptor antagonists, primary screen, CHO cells, Fluo-8 calcium fluorescence | AID 624125, 2012 | inhibition, % at 3 µM | CHO-hM4 cells, ACh EC80 | Muscarinic acetylcholine receptor M4 (Homo sapiens), P08173 | 360,000 compounds, 0.73% hits;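 active = inhibition above its plate's cutoff, the mean inhibition of sample wells plus 3 SD, cut at about 27% in these data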;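 note: 0% = acetylcholine EC80 with DMSO and 100% = DMSO without agonist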
# CHRM4 PAM – human M4 muscarinic receptor positive allosteric modulators, primary screen, CHO-K1 cells, Fluo-8 calcium fluorescence. 360,000 compounds, 0.4% hits. CHO-K1 hM4/Gqi5, ACh EC20; 0% = ACh EC20, 100% = maximal ACh. activation, % at 3 µM;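 active = activation above its plate's cutoff, the mean activation of sample wells plus 3 SD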
# CHRM5 agonist – human M5 muscarinic receptor agonists, primary screen, CHO-K1 cells, Fluo-8 calcium fluorescence; Muscarinic acetylcholine receptor M5 (Homo sapiens), P08912; CHO-K1 hM5 cells; 0% DMSO wells, 100% maximal acetylcholine response; activation, % at 3 µM; 360,000 compounds, 0.19% hits; AID 624037, 2012;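 active = activation above the run's mean over test compounds plus 3 SD, cut at about 23% in these data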;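 note: signal is peak over basal fluorescence ratio across the kinetic read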
# M5 PAM – human M5 muscarinic receptor positive allosteric modulators, primary screen, CHO-K1 cells, Fluo-8 calcium fluorescence | Muscarinic acetylcholine receptor M5 (Homo sapiens), P08912 | CHO-K1 hM5, ACh EC20 PAM; 0% = ACh EC20, 100% = ACh EC100 | activation, % at 3 µM | 360,000 compounds, 0.3% hits;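 active = activation above the run cutoff, the mean activation of all test compounds plus 3 SD, cut at about 18% in these data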
#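 System: CHO-K1 cell line with stable human muscarinic M5 receptor expression | Also added: EC20 acetylcholine as agonist stimulus | Compound: One concentration, 3 µM final (nominal) | Timing: Fluo-8 loading 80 min at 37 °C plus 30 min room temperature | Measured by: Fluo-8 calcium dye fluorescence, kinetic read | Read-out basis: % activation, ACh-normalized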
# Starred values were filed as active, the others as inactive; + = active, no number. An excerpt weighted towards active compounds, which were near 1.9% of everything screened.
SMILES,CHRM5 antagonist,M4 ag,M4 antag,CHRM4 PAM,CHRM5 agonist,M5 PAM
N#Cc1cc(C(=O)c2ccccc2O)cn(-c2nccs2)c1=O,28.3*,70.8*,36.3*,-15.6,68.0*,-20.6
O=Cc1ccccc1OCCOc1ccccc1C=O,20.6,1.1,26.8*,-11.0,-5.0,-20.9
CCN1/C(=C/c2ccc3cc(C)ccc3[n+]2CC)Sc2cc(C)c(C)cc21,41.4*,13.1,30.8*,-6.9,8.3,-19.2
CN1CCc2cccc3c2C1Cc1ccc(O)c(O)c1-3 (stereo unspecified),4.1,3.0,4.5,-7.6,35.7*,-7.4
C/C(=N\NC(=O)COc1ccc(C)cc1C(C)C)c1ccc(-n2ccnc2)cc1,3.5,1.0,47.9*,-4.8,-0.9,0.9
Cc1nc(NC(=O)c2ccco2)sc1-c1csc(Nc2ccc(Cl)cc2Cl)n1,20.5,2.7,-12.3,13.6,46.6*,17.1
COc1ccc(C)cc1N(CC(=O)Nc1cccnc1)S(=O)(=O)c1ccccc1,29.3*,14.1,3.5,-7.3,2.1,-17.5
Cc1ccc(/C=N/NC(=O)c2nnn(-c3nonc3N)c2-c2cccs2)cc1,1.8,10.3,-0.9,10.0,30.1*,12.5
CCCCCCCCn1c2c(c(=N)c3ccccc31)CCC2,48.2*,20.7,58.0*,-18.7,-2.4,-16.3
Nn1c(=O)c2ccccc2n2c(SCc3ccccc3)nnc12,29.4*,1.7,-17.0,13.4,-3.9,38.1*
CC1(C(=O)Nc2ccc3c(c2)OCO3)CCN1C(=O)Cc1ccc(-c2ccccc2)cc1 (stereo unspecified),30.7*,12.8,26.7*,-8.4,8.6,-15.0
CCOC(=O)c1c(-c2ccc(C)o2)csc1NC(=O)CN(C)CC(=O)Nc1ccc(C)cc1,14.8,6.0,31.3*,-20.8,-3.2,-6.3
CCCCOc1ccc(C(=O)NCCN2CCC(n3c(=O)[nH]c4ccccc43)CC2)cc1,8.6,13.0,58.6*,-14.8,-2.0,-10.6
Cc1ccccc1C(=O)N/N=C/c1ccc(Sc2ccccn2)o1,23.2,2.0,-1.1,3.7,2.3,24.0*
Cc1ncsc1CCOC(=O)c1ccc(Cl)cc1,-14.9,1.8,-9.5,23.9*,-4.0,9.3
COc1ccc(OC)c(-c2csc(NC(=O)Cc3ccccc3F)n2)c1,8.2,-0.3,54.2*,-19.9,-2.9,-2.1
CN(C)C(=O)CSc1nc2ccccc2n1Cc1ccccc1,12.4,-0.1,0.3,-5.1,-8.3,-8.8
Cc1cc(C)nc(/N=C(\N)Nc2ccc(S(=O)(=O)O)cc2)n1,8.4,0.9,9.2,-1.5,-0.2,-1.5
CC(C)N(C)c1ncnc2c1ncn2[C@H]1CN(CCc2ccccc2)C[C@@H](CO)O1,3.3,1.8,-6.3,3.5,-1.1,-1.6
CN1C[C@@H]2C(c3ccccc3)C3(c4ccccc4)CC2(C3)[C@H]1c1ccccc1 (stereo partly specified),15.6,0.7,45.3*,-18.3,-7.8,-41.1
C[C@H](NC(=O)N1CCn2c1nc1ccccc12)C(=O)NCc1ccc2c(c1)OCO2,-17.6,2.9,-7.6,-1.2,-4.8,3.8
CCNC(=S)NNC(=O)CC(C)C,-5.8,0.9,0.3,-3.2,-1.7,6.9
COc1ccc(-c2noc(CN3CCCCC3c3nccn3C)n2)cc1 (stereo unspecified),11.5,0.3,10.3,-18.1,-16.1,-13.4
COc1ccc(C2CC(c3ccc(Cl)cc3)=NN2C(C)=O)cc1 (stereo unspecified),31.5*,11.6,17.0,12.1,6.3,42.8*
CC[n+]1c(/C=C/N(C)c2ccccc2)n(-c2ccccc2)c2ccc(-c3nc4ccccc4s3)cc21,5.9,7.1,57.6*,-15.8,-20.7,-25.6
SMILES,CHRM5 antagonist,M4 ag,M4 antag,CHRM4 PAM,CHRM5 agonist,M5 PAM
COC(=O)CNC(=S)NC(=O)c1ccc(C(C)(C)C)cc1,7.8,-0.9,26.8*,-22.5,-16.5,-19.7
CC1(C(=O)NS(=O)(=O)c2ccc(Cl)cc2)CCN1C(=O)CCc1ccccc1 (stereo unspecified),9.2,0.7,0.9,1.6,0.1,-1.0
CCN1CCN(Cc2ccc(NC(=O)c3ccc(C)c(NC(=O)c4ccnnc4)c3)cc2C(F)(F)F)CC1,-0.3,1.8,-0.1,16.6,0.6,0.5
Cc1nn(CC(=O)N2CCc3ccccc3C2)c(C)c1Cl,-11.4,-0.7,-8.2,0.7,-5.1,21.3*
Cc1ccc(F)cc1CNC(=O)C1CCC(=O)N(CCc2ccccc2)C1 (stereo unspecified),7.8,0.9,6.7,1.1,-0.7,1.9
C[N+](C)(C)CCOC(=O)C1(c2ccccc2)CCCC1,99.1*,0.6,97.5*,-13.8,-11.8,-15.3
Cc1ccccc1N1CC(=O)N(c2ccccc2C)CC1=O,-7.8,2.0,9.2,19.9*,-2.1,-4.6
CC1CCCN(C(=S)NCCc2ccccc2)C1 (stereo unspecified),-9.0,0.1,-6.1,4.8,-6.9,19.3*
NCCc1nnc(SCc2ccccc2Cl)o1,3.1,0.4,4.5,-6.0,-1.9,3.0
CC1(C(=O)Nc2ccccc2)CCN1C(=O)Cc1ccc(-c2ccccc2)cc1 (stereo unspecified),13.9,9.6,-2.9,-5.0,4.9,-10.4
O=C(CCN1C(=O)C2CCCCC2C1=O)N1CCN(S(=O)(=O)c2ccccc2)CC1 (stereo unspecified),13.8,1.4,-2.6,-0.2,1.4,-2.4
COCCCNC(=O)c1ccc2nc(Cc3ccc(OC)cc3)oc2c1,8.9,1.9,36.6*,-15.1,1.7,-2.2
CCCc1nnc(NC(=O)c2ccncc2)s1,-3.1,0.0,1.7,-0.2,2.4,-1.8
Clc1cccc2sc(N3CCOCC3)nc12,-8.9,1.9,-18.6,10.1,-8.9,26.2*
CC(=O)Oc1ccc2c(c1)Oc1cc(OC(C)=O)ccc1C21OC(=O)c2ccccc21,101.9*,865.5*,101.5*,-17.2,+,-20.9
CCOC(=O)Cc1csc(NC(=O)COc2ccc(N(C)S(=O)(=O)c3ccc(C)cc3)cc2)n1,8.4,11.6,4.2,-11.1,-4.1,-47.8
C[C@@H]1CC[C@]2(O[C@H](CCO)C[C@@H](O)[C@@H]2O)O1,-1.6,-1.1,-1.6,14.1,3.6,24.9*
Cc1ccccc1Nc1c(-c2ccc(N3CCOCC3)cc2)nc2cnccn12,0.9,0.0,-0.3,6.9,1.1,4.2
COc1cccc(N2CC(C(=O)Nc3nnc(SCCC4OCCO4)s3)CC2=O)c1 (stereo unspecified),31.1*,2.1,-0.7,-1.2,-4.2,-8.6
O=C(Nc1nnc(SCCC2OCCO2)s1)C1CC(=O)N(c2ccccc2)C1 (stereo unspecified),-4.7,3.5,-7.8,-2.7,-0.6,-0.3
